# Assay results from different studies.
# Compare with care: the assays were run in different laboratories.
Structure (SMILES),test system,setting,quantity,result
C[C@H]1[C@@H](O)O[C@@H]2O[C@@]3(C)CC[C@H]4[C@H](C)CC[C@@H]1[C@@]24OO3,"Sprague-Dawley rat, plasma","oral, 10 mg/kg",AUC(0-inf),205 ng·h/mL
COc1ccc2cc3n(c(=O)c2c1OC)CCc1cc2c(cc1-3)OCO2,"male Sprague-Dawley rat, blood","oral, 50 mg/kg",AUC(0-t),701 ng·h/mL
O=C1c2ccncc2C(=O)c2c1[nH]c1ccccc21,"rat, plasma","intravenous, 1 mg/kg, single dose",AUC(0-inf),1.43 µM·h
CC1(CN)CCN(c2cnc3c(Sc4ccncc4Cl)n[nH]c3n2)CC1,"male Sprague-Dawley rat, plasma","intravenous, 2 mg/kg",AUC,151 ng·h/mL
N#C[C@@]12C[C@@H]1[C@@H](n1cnc3c(N[C@@H](C4CCC4)C4CC4)nc(I)nc31)[C@H](O)[C@@H]2O,"male Wistar rat, plasma","oral, 3 mg/kg",AUC(0-t),66.4 ng·h/mL
O=C1CC[C@H](N2Cc3cc(N4CCN(CC5CCN(c6ccc([C@@H]7c8ccc(O)cc8CC[C@@H]7c7ccccc7)cc6)CC5)CC4)ccc3C2=O)C(=O)N1,"female Sprague-Dawley rat, plasma","oral, 20 mg/kg, fed",AUC(0-t),18400 ng·h/mL
O=C(C=Cc1ccccc1)Nc1cc(-c2ccnc(N3CCC(O)CC3)c2)ccn1,"female Sprague-Dawley rat, plasma","intravenous, 5 mg/kg",AUC(0-inf),375 ng·h/mL
CC(=Nc1ccc(N=Cc2cnccn2)cc1)N(C)C,"male Sprague-Dawley rat, plasma","intravenous, 20 mg/kg",AUC(0-t),254 ng·h/mL
